In ChEMBL document CHEMBL1140942, “Novel pyrrolidine ureas as C-C chemokine receptor 1 (CCR1) antagonists” (J Med Chem, 2009):
Calls of active or inactive are those of the source. The calls are words filed in the database; no cut-off is given here.

Experiments:
[1] = biological target: T1, C-C chemokine receptor type 1 (Homo sapiens, UniProt P32246); assay: Displacement of [125I]MIP-1-alpha from human recombinant CCR1 expressed in HEK293 cells; format: cell-based
T1 sequence (P32246 whole entry): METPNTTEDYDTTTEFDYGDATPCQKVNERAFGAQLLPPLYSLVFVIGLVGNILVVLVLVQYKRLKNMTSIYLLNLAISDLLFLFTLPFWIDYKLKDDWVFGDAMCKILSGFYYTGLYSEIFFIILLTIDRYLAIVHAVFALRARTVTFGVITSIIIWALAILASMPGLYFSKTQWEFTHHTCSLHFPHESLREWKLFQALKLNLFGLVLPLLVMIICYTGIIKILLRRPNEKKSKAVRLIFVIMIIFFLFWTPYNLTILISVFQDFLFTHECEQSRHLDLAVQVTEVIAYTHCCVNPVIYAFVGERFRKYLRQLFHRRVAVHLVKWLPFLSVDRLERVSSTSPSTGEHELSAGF
Method in brief: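 Scintillation proximity binding in 384-well format. Membranes (50 µg/mL) were mixed with SPA beads (10 mg/mL) in buffer of 130 mM NaCl, 5 mM KCl, 1 mM MnCl₂, 50 mM Tris HCl pH 7.4 and 0.1% BSA. Varied compound concentrations added with [¹²⁵I]MIP-1α at 0.1 nM final. Plates spun, incubated 4 h, then counted.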

[2] = Metabolic stability in human liver microsomes assessed as compound remaining at 1 uM after 30 mins by LC/MS; format: ADME, Microsome; conditions: read-out: Stability
Method in brief: (§1)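 Compound at 1 µM incubated with rat or human liver microsomes (300 nM cytochrome P450) in phosphate buffer pH 7.4 with 1 mM NADPH for 30 min at 37 °C. Stopped with acetonitrile and centrifuged. Percent remaining at 30 min determined by LC/MS.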

[3] = (§2) AUC(0 to infinity) in Sprague-Dawley rat at 5 mg/kg, po; format: ADME, organism-based, Plasma; set-up: time infinity, dose 5 mg/kg, route oral; conditions: Sprague-Dawley, plasma
Method in brief: (§3)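 Male Sprague-Dawley rats, three to four per compound, given 5 mg/kg by oral gavage in 0.5% methyl cellulose, either singly or in a cassette. Serial blood drawn from an indwelling arterial cannula up to 6 or 24 h. Plasma proteins precipitated, and parent compound quantified by LC/MS/MS.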

[4] = Metabolic stability in rat liver microsomes assessed as compound remaining at 1 uM after 30 mins by LC/MS; format: ADME, Microsome; conditions: read-out: Stability; method in brief: as §1
[5] = Cmax in Sprague-Dawley rat at 5 mg/kg, po; format: ADME, organism-based; set-up: dose 5 mg/kg, route oral; conditions: in vivo; method in brief: as §3
[6] = AUC(0 to 6 hrs) in Sprague-Dawley rat at 5 mg/kg, po; format: ADME, organism-based; set-up: time < 6 hr, dose 5 mg/kg, route oral; conditions: plasma; method in brief: as §3
[7] = biological target: C-C chemokine receptor type 2 (Homo sapiens) (UniProt P41597); assay: Inhibition of CCR2b
[8] = biological target: T2, C-C chemokine receptor type 4 (Homo sapiens) (UniProt P51679); assay: Inhibition of CCR4
T2 sequence (whole entry): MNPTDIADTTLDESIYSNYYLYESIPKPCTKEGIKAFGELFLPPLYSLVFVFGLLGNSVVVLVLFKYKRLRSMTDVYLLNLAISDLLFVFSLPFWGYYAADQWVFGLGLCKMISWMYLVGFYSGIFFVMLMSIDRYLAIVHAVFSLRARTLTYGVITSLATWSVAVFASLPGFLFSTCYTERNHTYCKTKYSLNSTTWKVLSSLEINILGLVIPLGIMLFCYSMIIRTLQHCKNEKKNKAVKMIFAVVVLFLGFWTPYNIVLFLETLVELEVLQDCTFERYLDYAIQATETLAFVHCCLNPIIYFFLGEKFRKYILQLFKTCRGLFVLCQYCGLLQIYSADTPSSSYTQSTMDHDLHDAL

[9] = biological target: T3, C-X-C chemokine receptor type 2 (Homo sapiens) (UniProt P25025); assay: Inhibition of CXCR2
T3 sequence (whole entry): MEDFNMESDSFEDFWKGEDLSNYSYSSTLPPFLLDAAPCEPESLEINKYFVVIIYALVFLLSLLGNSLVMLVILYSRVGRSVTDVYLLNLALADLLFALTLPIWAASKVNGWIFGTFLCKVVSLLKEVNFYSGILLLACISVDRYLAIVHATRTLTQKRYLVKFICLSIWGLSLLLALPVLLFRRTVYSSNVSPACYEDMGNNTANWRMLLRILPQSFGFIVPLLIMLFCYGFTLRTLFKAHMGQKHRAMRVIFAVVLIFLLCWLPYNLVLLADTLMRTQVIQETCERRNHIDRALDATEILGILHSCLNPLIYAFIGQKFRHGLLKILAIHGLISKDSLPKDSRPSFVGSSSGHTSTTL

[10] = biological target: T4, C-X-C chemokine receptor type 1 (Homo sapiens) (UniProt P25024); assay: Inhibition of CXCR1
T4 sequence (whole entry): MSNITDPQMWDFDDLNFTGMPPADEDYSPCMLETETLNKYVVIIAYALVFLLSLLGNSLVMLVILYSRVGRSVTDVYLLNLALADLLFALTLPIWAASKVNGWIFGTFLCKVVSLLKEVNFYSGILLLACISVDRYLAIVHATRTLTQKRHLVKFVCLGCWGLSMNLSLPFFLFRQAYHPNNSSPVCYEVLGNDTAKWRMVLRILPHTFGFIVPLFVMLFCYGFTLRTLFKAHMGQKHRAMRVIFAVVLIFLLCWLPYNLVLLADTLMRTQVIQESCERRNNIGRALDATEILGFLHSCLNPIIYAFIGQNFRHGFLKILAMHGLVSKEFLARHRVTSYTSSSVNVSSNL

[11] = Half life in Sprague-Dawley rat at 5 mg/kg, po; format: ADME, organism-based; set-up: dose 5 mg/kg, route oral; conditions: in vivo; method in brief: as §3
[12] = biological target: C-C chemokine receptor type 5 (Homo sapiens) (UniProt P51681); assay: Inhibition of CCR5
Rattus norvegicus = assay: as §2; format: ADME, organism-based, Plasma; set-up: time infinity, dose 5 mg/kg, route oral; conditions: in vivo; method in brief: as §3
[13] = Oral bioavailability in Sprague-Dawley rat at 5 mg/kg; format: ADME, organism-based; conditions: in vivo
Method in brief: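 Oral dosing was 5 mg/kg by gavage in 0.5% methyl cellulose to male Sprague-Dawley rats (three to four), with a 1 mg/kg intravenous dose via indwelling catheter for comparison. Serial arterial-cannula blood sampling. Parent compound in protein-precipitated plasma measured by LC/MS/MS.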

[14] = biological target: T5, CX3C chemokine receptor 1 (Homo sapiens) (UniProt P49238); assay: Inhibition of CX3CR1
T5 sequence (whole entry): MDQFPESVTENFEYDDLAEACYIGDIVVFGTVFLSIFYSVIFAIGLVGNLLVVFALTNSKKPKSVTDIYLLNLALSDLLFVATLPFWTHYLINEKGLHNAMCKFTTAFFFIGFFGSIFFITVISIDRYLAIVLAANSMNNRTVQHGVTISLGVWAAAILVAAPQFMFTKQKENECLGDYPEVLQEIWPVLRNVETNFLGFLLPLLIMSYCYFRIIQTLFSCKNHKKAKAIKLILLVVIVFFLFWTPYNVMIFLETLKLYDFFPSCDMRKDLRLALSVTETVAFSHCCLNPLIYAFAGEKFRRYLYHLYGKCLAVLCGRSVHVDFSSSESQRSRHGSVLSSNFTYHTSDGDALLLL

C-C chemokine receptor type 2 (Homo sapiens), sequence (P41597 whole entry, looked up): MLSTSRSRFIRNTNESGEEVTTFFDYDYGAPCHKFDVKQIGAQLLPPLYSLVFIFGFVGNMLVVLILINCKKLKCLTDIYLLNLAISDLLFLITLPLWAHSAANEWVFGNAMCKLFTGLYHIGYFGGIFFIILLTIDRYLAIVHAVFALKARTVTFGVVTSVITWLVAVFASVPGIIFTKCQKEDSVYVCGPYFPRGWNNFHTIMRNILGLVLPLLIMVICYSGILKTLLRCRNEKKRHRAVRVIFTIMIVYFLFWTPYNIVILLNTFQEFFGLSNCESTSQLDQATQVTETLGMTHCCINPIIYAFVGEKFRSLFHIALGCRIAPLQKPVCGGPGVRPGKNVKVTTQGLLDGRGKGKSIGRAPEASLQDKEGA
C-C chemokine receptor type 5 (Homo sapiens), sequence (P51681 whole entry, looked up): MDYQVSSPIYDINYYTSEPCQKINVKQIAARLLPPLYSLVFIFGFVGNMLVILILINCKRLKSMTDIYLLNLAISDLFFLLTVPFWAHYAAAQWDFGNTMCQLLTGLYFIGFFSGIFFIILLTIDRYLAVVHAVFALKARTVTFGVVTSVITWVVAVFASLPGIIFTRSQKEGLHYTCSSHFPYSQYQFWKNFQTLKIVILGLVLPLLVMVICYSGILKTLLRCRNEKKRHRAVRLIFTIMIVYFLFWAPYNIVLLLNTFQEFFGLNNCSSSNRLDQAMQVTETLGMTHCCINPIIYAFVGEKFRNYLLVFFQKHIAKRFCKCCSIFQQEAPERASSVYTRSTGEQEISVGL

Structure (SMILES)	IC50 [1]	also measured
O=C([C@H]1CCCN1C(=O)Nc1ccc(Cl)cc1)N(CCO)Cc1cccc(Cl)c1	> 100000 nM	–
CC(c1ccc(Cl)cc1)N(C)C(=O)[C@H]1CCCN1C(=O)Nc1ccc(Cl)cc1 (stereo partly specified)	4700 nM	–
Cc1cc(Cl)ccc1CN(C)C(=O)[C@H]1CCCN1C(=O)Nc1ccc(Cl)cc1	> 100000 nM	–
CN(Cc1ccc(Cl)cc1)C(=O)[C@H]1CCCN1C(=O)Nc1cccc(C(F)(F)F)c1	2950 nM	–
CCCN(Cc1ccc(Cl)cc1)C(=O)[C@H]1CCCN1C(=O)Nc1ccc(Cl)cc1	3600 nM	–
Cc1ccc(CN(C)C(=O)[C@H]2CCCN2C(=O)Nc2ccc(Cl)cc2)cc1	5700 nM	–
CN(Cc1ccc(Cl)cc1)C(=O)[C@H]1CCCN1C(=O)Nc1ccc(F)cc1	700 nM	–
CN(Cc1ccc(F)cc1)C(=O)[C@H]1CCCN1C(=O)Nc1ccc(Cl)cc1	1300 nM	–
COc1ccc(CN(C)C(=O)[C@H]2CCCN2C(=O)Nc2ccc(Cl)cc2)cc1	> 77000 nM	–
Cc1cc(CN(C)C(=O)[C@H]2CCCN2C(=O)Nc2ccc(Cl)cc2)ccc1Cl	4000 nM	–
CN(Cc1ccc(Cl)cc1)C(=O)[C@H]1CCCN1C(=O)Nc1ccc(C#N)cc1	720 nM	–
O=C([C@H]1CCCN1C(=O)Nc1ccc(Cl)cc1)N(CCO)Cc1ccccc1Cl	43000 nM	–
O=C(NCc1ccc(Cl)cc1)[C@H]1CCCN1C(=O)Nc1ccc(Cl)cc1	> 75000 nM	–
CN(Cc1ccc(Cl)cc1)C(=O)[C@@H]1CCCN1C(=O)Nc1ccc(C(F)(F)F)cc1	> 28000 nM	–
Cc1ccc(NC(=O)N2CCC[C@@H]2C(=O)N(C)Cc2ccc(Cl)cc2)cc1	680 nM	–
CN(Cc1ccc(Cl)cc1)C(=O)[C@H]1CCN1C(=O)Nc1ccc(C(F)(F)F)cc1	> 100000 nM	–
CN(Cc1ccc(C(F)(F)F)cc1)C(=O)[C@H]1CCCN1C(=O)Nc1ccc(Cl)cc1	> 100000 nM	–
CN(Cc1ccc(C#N)cc1)C(=O)[C@H]1CCCN1C(=O)Nc1ccc(Cl)cc1	> 13000 nM	–
CN(Cc1ccc(Cl)cc1)C(=O)C1CCCCN1C(=O)Nc1ccc(C(F)(F)F)cc1 (stereo unspecified)	> 28000 nM	–

Now those with a lower IC50 [1], led by results:

IC50 [1]	Structure (SMILES)	also measured
540 nM	O=C([C@H]1CCCN1C(=O)Nc1ccc(Cl)cc1)N(CCO)Cc1ccc(Cl)cc1	–
290 nM	COc1ccc(NC(=O)N2CCC[C@@H]2C(=O)N(C)Cc2ccc(Cl)cc2)cc1	–
270 nM	CCN(Cc1ccc(Cl)cc1)C(=O)[C@H]1CCCN1C(=O)Nc1ccc(Cl)cc1	–
270 nM	CN(Cc1ccc(Cl)cc1)C(=O)[C@H]1CCCN1C(=O)Nc1ccc(Cl)cc1	–
140 nM	CN(Cc1ccc(Cl)cc1)C(=O)[C@H]1CCCN1C(=O)Nc1ccc(C(F)(F)F)cc1	remaining at 0.5 h, 1 µM [2]: 78%; Activity [7]: inactive; Activity [8]: inactive; Activity [9]: inactive; Activity [10]: inactive; half-life [11]: 4.4 h; Activity [12]: inactive; AUC (Rattus norvegicus): 9390 ng·h/mL; remaining at 0.5 h, 1 µM [4]: 74%; bioavailability [13]: 45%; Activity [14]: inactive; Cmax [5]: 834 ng/mL
120 nM	CN(Cc1ccc(Cl)cc1)C(=O)[C@H]1CCCN1C(=O)Nc1ccc(C(F)(F)F)cc1Cl	remaining at 0.5 h, 1 µM [2]: 73%; AUC(0-t) at 6 h [6]: 2060 ng·h/mL; remaining at 0.5 h, 1 µM [4]: 68%; Cmax [5]: 437 ng/mL
50 nM	Cc1cc(C(F)(F)F)ccc1NC(=O)N1CCC[C@@H]1C(=O)N(C)Cc1ccc(Cl)cc1	remaining at 0.5 h, 1 µM [2]: 58%; AUC(0-t) at 6 h [6]: 2590 ng·h/mL; remaining at 0.5 h, 1 µM [4]: 81%; Cmax [5]: 699 ng/mL
23 nM	CN(Cc1ccc(Cl)cc1)C(=O)[C@H]1CCCN1C(=O)Nc1ccc(C(F)(F)F)cc1F	remaining at 0.5 h, 1 µM [2]: 93%; AUC(0-t) at 6 h [6]: 1240 ng·h/mL; remaining at 0.5 h, 1 µM [4]: 76%; Cmax [5]: 291 ng/mL
11 nM	Cc1cc(C(F)(F)F)cc(C)c1NC(=O)N1CCC[C@@H]1C(=O)N(C)Cc1ccc(Cl)cc1	remaining at 0.5 h, 1 µM [2]: 74%; AUC(0-inf) [3]: 611 ng·h/mL; remaining at 0.5 h, 1 µM [4]: 84%; Cmax [5]: 195 ng/mL
